Data from ChEMBL document CHEMBL4219033, “Anticancer activity profiling of parthenolide analogs generated via P450-mediated chemoenzymatic synthesis” (2018).

How the values were obtained:
Type in all cases: functional
PC-3 = assay: Cytotoxicity against human PC3 cells assessed as cell viability at 10 uM after 24 hrs by MTT assay relative to control; conditions: PC-3, 24 h, read-out: Activity
Outline: (§1)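 Adherent lines in DMEM plus 10% FBS and penicillin-streptomycin, 37 °C, 5% CO2, lifted with Accutase. Seeded at 500–10,000 cells/well and rested 15 h. Compounds from 10 mM DMSO stocks dosed at 10 µM final, 1% DMSO final, n = 5, for 24 h. Medium then swapped for 1 mg/ml MTT in phenol-red-free medium for 3 h at 37 °C. Formazan dissolved in DMSO, OD read at 550 nm. Viability normalised to 1% DMSO vehicle control.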

Jurkat [1] = assay: Cytotoxicity against human Jurkat cells assessed as cell viability at 2 uM after 24 hrs by MTT assay relative to control; conditions: read-out: Activity
Outline: (§2)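 Suspension lines grown in α-MEM plus 10% FBS and penicillin-streptomycin, 37 °C, 5% CO2. Seeded at 30,000 cells/well in phenol-red-free α-MEM and rested 15 h. Exposed to 10 µM, or 2 µM in the lower-dose repeat, at 1% DMSO final for 24 h. 5 mg/ml MTT added directly for 3 h at 37 °C. Plates spun, formazan dissolved in DMSO, OD read at 550 nm. Viability relative to vehicle.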

A549 = assay: Cytotoxicity against human A549 cells assessed as cell viability at 10 uM after 24 hrs by MTT assay relative to control; conditions: A549, 24 h, read-out: Activity; outline: as §1
JeKo-1 [2] = assay: Cytotoxicity against human JeKo1 cells assessed as cell viability at 10 uM after 24 hrs by MTT assay relative to control; conditions: JeKo-1, 24 h, read-out: Activity; outline: as §2
SK-N-MC = assay: Cytotoxicity against human SK-N-MC cells assessed as cell viability at 10 uM after 24 hrs by MTT assay relative to control; conditions: read-out: Activity; outline: as §1
SK-MEL-2 = assay: Cytotoxicity against human SK-MEL-2 cells assessed as cell viability at 10 uM after 24 hrs by MTT assay relative to control; conditions: SK-MEL-2, 24 h, read-out: Activity; outline: as §1
HeLa = assay: Cytotoxicity against human HeLa cells assessed as cell viability at 10 uM after 24 hrs by MTT assay relative to control; conditions: read-out: Activity; outline: as §1
HCT-116 = assay: Cytotoxicity against human HCT116 cells assessed as cell viability at 10 uM after 24 hrs by MTT assay relative to control; conditions: HCT-116, 24 h, read-out: Activity; outline: as §1
SJSA-1 = assay: Cytotoxicity against human SJSA1 cells assessed as cell viability at 10 uM after 24 hrs by MTT assay relative to control; conditions: SJSA-1, 24 h, read-out: Activity; outline: as §1
JeKo-1 [3] = assay: Cytotoxicity against human JeKo1 cells assessed as cell viability at 2 uM after 24 hrs by MTT assay relative to control; conditions: JeKo-1, 24 h, read-out: Activity; outline: as §2
MDA-MB-231 = assay: Cytotoxicity against human MDA-MB-231 cells assessed as cell viability at 10 uM after 24 hrs by MTT assay relative to control; conditions: MDA-MB-231, 24 h, read-out: Activity; outline: as §1
Jurkat [4] = assay: Cytotoxicity against human Jurkat cells assessed as cell viability at 10 uM after 24 hrs by MTT assay relative to control; conditions: read-out: Activity; outline: as §2

SMILES	viability at 10 µM (PC-3) [%]	viability at 2 µM (Jurkat [1]) [%]	viability at 10 µM (A549) [%]	viability at 10 µM (JeKo-1 [2]) [%]	viability at 10 µM (SK-N-MC) [%]	viability at 10 µM (SK-MEL-2) [%]	viability at 10 µM (HeLa) [%]	viability at 10 µM (HCT-116) [%]	viability at 10 µM (SJSA-1) [%]	viability at 2 µM (JeKo-1 [3]) [%]	viability at 10 µM (MDA-MB-231) [%]	viability at 10 µM (Jurkat [4]) [%]
C=C1C(=O)O[C@@H]2[C@H]3O[C@]3(C)CC/C=C(\C)[C@@H](OC(=O)c3ccc(C(F)(F)F)cc3)C[C@@H]12	47.6	78.9	90.4	23.3	67.4	88.1	68	40	58.2	93.6	69	93.2
C=C1C(=O)O[C@@H]2[C@H]3O[C@]3(C)CC/C=C(/C)[C@@H](OC(C(=O)OCc3ccccc3)c3ccccc3)C[C@@H]12 (some centres undefined)	91.9	82	69.8	-1.3	84.1	66.3	79	63.7	103	89.4	101	0.6
C=C1C(=O)O[C@@H]2[C@H]3O[C@]3(C)CC/C=C(/COc3coc(-c4ccc(Br)cc4)c3)CC[C@@H]12	97.1	87.6	95.2	-2	90.9	103	59.2	26.4	93.7	98.8	87.1	0
C=C1C(=O)O[C@@H]2[C@H]3O[C@]3(C)CC/C=C(/COCc3ccc(C(F)(F)F)cc3)CC[C@@H]12	89.3	100	87.7	18.2	93.6	79.6	72.5	82.9	100	97.3	100	21.8
C=C1C(=O)O[C@@H]2[C@H]3O[C@]3(C)CC/C=C(/COC(=O)Nc3ccccc3)CC[C@@H]12	85.3	89.2	60.3	16.6	102	80.5	74.2	45.9	100	100	97.1	0
C=C1C(=O)O[C@@H]2[C@H]3O[C@]3(C)CC/C=C(/COC(=O)Nc3cccc4ccccc34)CC[C@@H]12	81.9	96	84.5	16.8	104	73.6	75	100	98.3	102	100	89
C=C1C(=O)O[C@@H]2[C@H]3O[C@]3(C)CC/C=C(/COC(C(=O)OCC)c3ccccc3)CC[C@@H]12 (some centres undefined)	85.8	87.8	59.1	16.5	98	81.2	85.1	76.7	100	88.6	98.8	18.3
C=C1C(=O)O[C@@H]2[C@H]3O[C@]3(C)CC/C=C(/COC(C(=O)OCc3ccccc3)c3ccccc3)CC[C@@H]12 (some centres undefined)	85.2	87.8	81.5	0.8	97.8	80.7	79.2	45.8	101	98.7	88.1	1
C=C1C(=O)O[C@@H]2[C@H]3O[C@]3(C)CC/C=C(/COC(=O)c3ccc(C(F)(F)F)cc3)CC[C@@H]12	69.3	92.4	94.1	-1.6	67.8	85.4	63.9	27.3	73.6	95.9	75.5	0
C=C1C(=O)O[C@@H]2[C@H]3O[C@]3(C)CC/C=C(/COCc3ccccc3)CC[C@@H]12	94.7	91	99.3	5	75.3	84.2	74.8	96.3	99.4	100	100	6
C=C1C(=O)O[C@@H]2[C@H]3O[C@]3(C)CC/C=C(/C)[C@@H](OC(=O)Nc3ccccc3)C[C@@H]12	88.4	89.8	84.5	2.6	91.9	69.4	69	55.3	96.6	92.2	100	2.9
C=C1C(=O)O[C@@H]2[C@H]3O[C@]3(C)CC/C=C(/COC(C(=O)OCC)c3ccc(C(F)(F)F)cc3)CC[C@@H]12 (some centres undefined)	87.2	90.2	74.8	26.4	96.9	89.8	89.6	77.5	100	89.3	96.3	29.3
C=C1C(=O)O[C@@H]2[C@H]3O[C@]3(C)CC/C=C(/COC(=O)c3ccc4ccccc4c3)CC[C@@H]12	81.9	97.9	84.5	63.2	104	73.6	75	100	98.3	89.2	100	75.7
C=C1C(=O)O[C@@H]2[C@H]3O[C@]3(C)CC/C=C(/COC(=O)c3cc(-c4ccc(Cl)cc4)on3)CC[C@@H]12	95.2	94	102	39.4	64.5	98.6	88.4	103	100	90.6	100	47.1
C=C1C(=O)O[C@@H]2[C@H]3O[C@]3(C)CC/C=C(/C)[C@@H](OC(=O)c3cccs3)C[C@@H]12	93	94	102	12.9	98.2	94.7	87.5	29.4	98.3	98.1	97.6	15.4
C=C1C(=O)O[C@@H]2[C@H]3O[C@]3(C)CC/C=C(/C)[C@@H](OC(=O)Nc3cccc4ccccc34)C[C@@H]12	83.4	93.3	95.8	75.7	96.8	98.7	88.8	100	100	97.6	100	84
C=C1C(=O)O[C@@H]2[C@H]3O[C@]3(C)CC/C=C(/C)[C@@H](OC(C(=O)OCC)c3ccc(C(F)(F)F)cc3)C[C@@H]12 (some centres undefined)	60.4	80.6	70.4	-1.4	69.8	71.2	67.1	20	100	76.3	77.6	0
